Source: publication PMC7184531 (Heliyon, 2020)
Like-named read-outs stand apart in the source and are kept apart here.

Legend:
3T3-L1 cells [1] = test: Cytotoxicity analysis; type: cell-based; conditions: for % cell viability: MTT assay, 72 h
Summary of the method: (§1)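 3T3-L1 cells grown in high-glucose DMEM with 10% FBS and 2 mM glutamine at 37 °C, 5% CO2. Seeded at 1 × 10^4 cells per well with 30 nM insulin in detection medium for 24–48 h. Test compound at 0.01–1000 μg/mL for 72 h. Then MTT (0.5 mg/mL in phosphate buffer) for 4 h, DMSO solubilisation, A570. % viability reported as mean of triplicates ± SD.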

[2] = target: α-Glucosidase from Saccharomyces cerevisiae; test: α-Glucosidase inhibitory assay; type: biochemical; conditions: for IC50: read-out: α-glucosidase inhibition (IC50)
Cytotoxicity analysis = type: cell-based; conditions: mouse, 3T3-L1 cells
Summary of the method: as §1

3T3-L1 cells [3] = test: Glucose consumption assay in 3T3-L1 cells; type: cell-based; conditions: Mus musculus
[4] = 3T3-L1, read-out: glucose consumption (IC50, μM)

Molecule	IC50 [2]	viability at 72 h (Cytotoxicity analysis)	IC50 (3T3-L1 cells [3]; [4])	further results
CN(C)C(=N)N=C(N)N [Metformin, reference compound]		99.7%	45.4 µM	IC50 (3T3-L1 cells [3]; 3T3-L1, read-out: glucose consumption (IC50, μg/mL)): 6.3 µg/mL
guttiferone I [Compound 2]	13.1 µM			toxicity to cells (in words) (3T3-L1 cells [1]): without causing toxicity to cells; % cell viability (3T3-L1 cells [1]): 98.7%; toxicity to cells (in words) (3T3-L1 cells [1]; listed as Guttiferone I): without causing toxic effects
C[C@H]1O[C@H](O[C@H]2[C@H](O)[C@@H](O)[C@@H](O[C@H]3[C@H](O)[C@@H](O)C(O)O[C@@H]3CO)O[C@@H]2CO)[C@H](O)[C@@H](O)[C@@H]1N[C@H]1C=C(CO)[C@@H](O)[C@H](O)[C@H]1O (stereo partly drawn) [Acarbose, reference compound]				% inhibition at 200 μg/mL (α-glucosidase) ([2]; final concentration of 200 μg/mL): 98.9%
O=c1c2cc(O)ccc2oc2cccc(O)c12 [Compound 3, 1,7-dihydroxyxanthone]	> 100 µM	105%		
COc1ccc2oc3cccc(O)c3c(=O)c2c1 [Compound 4, 1-hydroxyl-7 methoxyxanthone]	> 100 µM	102%	23.2 µM	

Continued, in another order:

IC50 [2]	Molecule	viability at 72 h (Cytotoxicity analysis)	IC50 (3T3-L1 cells [3]; [4])	further results
18 µM	cowanol [Compound 7]			% cell viability (3T3-L1 cells [1]): 100.9%
> 100 µM	CC(C)=CCC/C(C)=C/Cc1c(O)cc2oc3c(O)cccc3c(=O)c2c1O [Compound 5, mangostinone]	93.1%	16 µM	
> 100 µM	C[C@H]1C(=O)CC[C@@H]2[C@]1(C)CC[C@H]1[C@@]2(C)CC[C@@]2(C)[C@@H]3CC(C)(C)CC[C@]3(C)CC[C@]12C [Compound 9, friedelin]	101%	18.5 µM	
